Experimental data from ChEMBL document CHEMBL4152216, “Syntheses and anti-pancreatic cancer activities of rakicidin A analogues” (Eur J Med Chem, 2018).

Assays:
[1] = tested on: PANC-1; experiment: Cytotoxicity against human PANC1 cells after 72 hrs under hypoxic condition by MTT assay; format: functional, cell-based; conditions: PANC-1, 72 h
In short: (§1)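 PANC-1, PATU8988T and ASPC-1 cells were grown in DMEM with 10% FBS at 37 °C and 5% CO2, then seeded at 4000 cells/well. Compounds were added at various concentrations after 6 h. Normoxic plates stayed at 37 °C, 5% CO2. Hypoxic plates went into a chamber purged 10 min with 5% CO2/1% O2/94% N2, sealed, at 37 °C. After 72 h, MTT was added for 4 h, formazan dissolved in DMSO and read at 570 nm. IC50 is the mean ± SD of three independent experiments.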

[2] = tested on: PaTu 8988t; experiment: Cytotoxicity against human PA-TU-8988T cells after 72 hrs under normoxic condition by MTT assay; format: functional, cell-based; in short: as §1
[3] = tested on: PANC-1; experiment: Selectivity index, ratio of IC50 against human PANC1 cells under normoxic condition to IC50 for human PANC1 cells under hypoxic condition; format: functional
In short: (§2)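 Hypoxic selectivity index is IC50 (normoxia)/IC50 (hypoxia). Both IC50s come from the 72 h MTT assay in the same cell line, run under normoxia (37 °C, 5% CO2) or a sealed 1% O2/5% CO2/94% N2 chamber, each the mean of three independent experiments.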

[4] = tested on: ASPC1; experiment: Cytotoxicity against human Aspc-1 cells after 72 hrs under hypoxic condition by MTT assay; format: functional, cell-based; conditions: ASPC1, 72 h; in short: as §1
[5] = tested on: PANC-1; experiment: Cytotoxicity against human PANC1 cells after 72 hrs under normoxic condition by MTT assay; format: functional, cell-based; conditions: PANC-1, 72 h; in short: as §1
[6] = tested on: ASPC1; experiment: Selectivity index, ratio of IC50 against human Aspc-1 cells under normoxic condition to IC50 for human Aspc-1 cells under hypoxic condition; format: functional; in short: as §2
[7] = tested on: PANC-1; experiment: Inhibition of cancer stem cell population of human PANC1 cells assessed as CD24+/CD44+/ESA+ cell population level at 0.15 uM after 48 hrs by flow cytometric analysis (reference value: 1.7%); format: functional; parameters: scale not given: the % may be the effect or the level left
[8] = tested on: PaTu 8988t; experiment: Selectivity index, ratio of IC50 against human PA-TU-8988T cells under normoxic condition to IC50 for human PA-TU-8988T cells under hypoxic condition; format: functional; in short: as §2
[9] = tested on: ASPC1; experiment: Cytotoxicity against human Aspc-1 cells after 72 hrs under normoxic condition by MTT assay; format: functional, cell-based; conditions: ASPC1, 72 h; in short: as §1
[10] = tested on: PaTu 8988t; experiment: Cytotoxicity against human PA-TU-8988T cells after 72 hrs under hypoxic condition by MTT assay; format: functional, cell-based; in short: as §1

Compound | IC50 [1] | IC50 [2] | Ratio IC50 [3] | IC50 [4] | IC50 [5] | Ratio IC50 [6] | Activity [7] | Ratio IC50 [8] | IC50 [9] | IC50 [10]
C=C1/C=C/C(=O)N(C)CC(=O)N[C@@H]([C@H](O)C(=O)OC)C(=O)O[C@@H]([C@H](C)CCCCCCCCCCCC(C)C)[C@H](C)C(=O)N1 | 0.09 µM | 0.45 µM | 2.98 | 0.15 µM | 0.27 µM | 3.63 | 0.83% | 3.91 | 0.54 µM | 0.12 µM
C=C1/C=C/C(=O)N(CCCCCC)CC(=O)N[C@@H]([C@H](O)C(=O)OC)C(=O)O[C@@H]([C@H](C)CCCCCCCCCCCC(C)C)[C@H](C)C(=O)N1 | 7 µM | – | >7.11 | – | > 50 µM | – | – | – | – | –
COC(=O)C[C@@H]1NC(=O)CN(C)C(=O)/C=C/CNC(=O)[C@@H](C)[C@H]([C@H](C)CCCCCCCCCCCC(C)C)OC1=O | 28 µM | – | 0.76 | – | 21 µM | – | – | – | – | –
C=C1/C=C/C(=O)N(C)CC(=O)N[C@@H](CC(=O)OC(C)C)C(=O)O[C@@H]([C@H](C)CCCCCCCCCCCC(C)C)[C@H](C)C(=O)N1 | 0.7 µM | – | 2.6 | – | 1.8 µM | – | – | – | – | –
C=C1/C=C/C(=O)N(C)CC(=O)N[C@@H](C)C(=O)O[C@@H]([C@H](C)CCCCCCCCCCCCCC)[C@H](C)C(=O)N1 | 0.27 µM | – | 4.04 | – | 1.1 µM | – | – | – | – | –
C=C1/C=C/C(=O)N(C)CC(=O)N[C@@H](Cc2ccccc2)C(=O)O[C@@H]([C@H](C)CCCCCCCCCCCCCC)[C@H](C)C(=O)N1 | 0.12 µM | 1.4 µM | 3.76 | 0.6 µM | 0.43 µM | 2.4 | 1.6% | 2.14 | 1.4 µM | 0.65 µM
C=C1/C=C/C(=O)N(C)CC(=O)N[C@@H](CC(=O)OCC)C(=O)O[C@@H]([C@H](C)CCCCCCCCCCCC(C)C)[C@H](C)C(=O)N1 | 0.074 µM | 0.32 µM | 2.43 | 0.15 µM | 0.18 µM | 1.85 | – | 2.89 | 0.28 µM | 0.11 µM
CC(=O)O[C@H]1C(=O)[C@@]2(C)[C@H]([C@H](OC(=O)c3ccccc3)[C@]3(O)C[C@H](OC(=O)[C@H](O)[C@@H](NC(=O)c4ccccc4)c4ccccc4)C(C)=C1C3(C)C)[C@]1(OC(C)=O)CO[C@@H]1C[C@@H]2O [PACLITAXEL] | – | – | – | – | – | – | 1.6% | – | – | –
C#CCOC(=O)C[C@@H]1NC(=O)CN(C)C(=O)/C=C/C(=C)NC(=O)[C@@H](C)[C@H]([C@H](C)CCCCCCCCCCCC(C)C)OC1=O | 0.066 µM | 0.3 µM | 2.21 | 0.12 µM | 0.15 µM | 2.23 | 1.9% | 2.8 | 0.26 µM | 0.11 µM
CCCCCCCCCCCCCC[C@@H](C)[C@@H]1OC(=O)[C@H](CC(=O)NC2CC2)NC(=O)CN(C)C(=O)/C=C/[C@H](CO)NC(=O)[C@H]1C | > 10 µM | – | – | – | > 10 µM | – | – | – | – | –
C=C1/C=C/C(=O)N(CC(F)(F)F)CC(=O)N[C@@H]([C@H](O)C(=O)OC)C(=O)O[C@@H]([C@H](C)CCCCCCCCCCCC(C)C)[C@H](C)C(=O)N1 | 1.5 µM | – | 1.72 | – | 2.5 µM | – | – | – | – | –
C=C1/C=C/C(=O)N(C)CC(=O)N[C@@H](CCC(=O)OC)C(=O)O[C@@H]([C@H](C)CCCCCCCCCCCCCC)[C@H](C)C(=O)N1 | 0.3 µM | – | 3.54 | – | 1.1 µM | – | – | – | – | –
C=C1/C=C/C(=O)N(C)C(C)C(=O)N[C@@H]([C@H](O)C(=O)OC)C(=O)O[C@@H]([C@H](C)CCCCCCCCCCCC(C)C)[C@H](C)C(=O)N1 (single isomer, unassigned; 1d) | 0.079 µM | 1.1 µM | 8.34 | 0.4 µM | 0.66 µM | 7.87 | – | 2.86 | 3.2 µM | 0.38 µM
C=C1/C=C/C(=O)N(C)C(C)C(=O)N[C@@H]([C@H](O)C(=O)OC)C(=O)O[C@@H]([C@H](C)CCCCCCCCCCCC(C)C)[C@H](C)C(=O)N1 (single isomer, unassigned; 1c) | 0.043 µM | 0.54 µM | 9.53 | 0.2 µM | 0.41 µM | 5.71 | – | 2.79 | 1.2 µM | 0.2 µM
C=C1/C=C/C(=O)N(C)CC(=O)N[C@@H](C(C)C)C(=O)O[C@@H]([C@H](C)CCCCCCCCCCCCCC)[C@H](C)C(=O)N1 | 0.35 µM | – | 3 | – | 1 µM | – | – | – | – | –
C=C1/C=C/C(=O)N(C)CC(=O)N[C@@H](CC(=O)OC)C(=O)O[C@@H]([C@H](C)CCCCCCCCCCCC(C)C)[C@H](C)C(=O)N1 | 0.048 µM | 0.36 µM | 2.36 | 0.6 µM | 0.11 µM | 0.59 | 1.2% | 5.03 | 0.36 µM | 0.073 µM
C=C1/C=C/C(=O)N(C)CC(=O)N[C@@H](CC(=O)NC)C(=O)O[C@@H]([C@H](C)CCCCCCCCCCCCCC)[C@H](C)C(=O)N1 | 0.038 µM | 0.26 µM | 4.44 | 0.046 µM | 0.17 µM | 10.98 | 0.33% | 4.42 | 0.5 µM | 0.06 µM
CCCCCCCCCCCCCC[C@@H](C)[C@@H]1OC(=O)[C@H](CC(=O)NC2CC2)NC(=O)CN(C)C(=O)/C=C/C(CO[Si](c2ccccc2)(c2ccccc2)C(C)(C)C)NC(=O)[C@H]1C (stereo not given in full) | > 10 µM | – | – | – | > 10 µM | – | – | – | – | –
C=C1/C=C/C(=O)N(C)CC(=O)N[C@@H]([C@H](O)C(=O)OCC)C(=O)O[C@@H]([C@H](C)CCCCCCCCCCCC(C)C)[C@H](C)C(=O)N1 | 0.067 µM | 0.38 µM | 2.33 | 0.18 µM | 0.16 µM | 2.64 | – | 3.25 | 0.48 µM | 0.12 µM
C=C1/C=C/C(=O)N(C)CC(=O)N[C@@H](CC(=O)OC)C(=O)O[C@@H]([C@H](C)CCCCCCCCCCCCCC)[C@H](C)C(=O)N1 | 0.058 µM | 0.64 µM | 1.98 | 0.35 µM | 0.12 µM | 2.8 | 0.7% | 1.87 | 0.98 µM | 0.34 µM
C=C1/C=C/C(=O)N(C)CC(=O)O[C@@H](CCCCCCCCCCCCC)[C@H](C)C(=O)[C@](C)(O)C(=O)NCC(=O)N1 | 0.015 µM | – | 43.33 | – | 0.65 µM | – | – | – | – | –
